SENP1 FRET inh: SENP1 (human) catalytic domain inhibition; Q9P0U3; recombinant SENP1 catalytic domain, CyPet-SUMO1-YPet FRET cleavage; inhibition, % at 10 µM; 360,000 tested, 0.21% active;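 active = inhibition at least 30% at 10 µM, raw YFP signal under a set limit, fluorescence ratio 0.5 to 1.5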;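 also: 0% = enzyme with DMSO and 100% = no enzyme wells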
Target sequence (Q9P0U3 419-644 limits assumed): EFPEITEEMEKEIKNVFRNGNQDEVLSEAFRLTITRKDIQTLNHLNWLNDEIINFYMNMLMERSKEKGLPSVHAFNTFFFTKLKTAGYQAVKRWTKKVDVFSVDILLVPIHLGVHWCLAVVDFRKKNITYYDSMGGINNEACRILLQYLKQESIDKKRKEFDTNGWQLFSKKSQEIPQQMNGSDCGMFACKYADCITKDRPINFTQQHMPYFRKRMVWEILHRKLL
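Test system: recombinant human SENP1 catalytic domain, His6-tagged / Medium: pH 8 Tris buffer with EDTA, NaCl, BME, BSA, NP40, catalase / Also added: SUMO1 FRET substrate flanked by Cypet and Ypet, 25 nM / Times: 50 min reaction at room temperature / Signal: FRET, CFP and YFP emission / Control set: no-enzyme low control and enzyme-plus-DMSO high control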
SENP6 block: blocks the human protease SENP6; Q9GZR1; Recombinant SENP6 catalytic domain, aminoluciferin luminescence; inhibition, % at 10 µM; 330,000 tested, 1.8% active;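 active = inhibition above about 50% at the single tested dose, limit read from the data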;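 also: plate controls were DMSO wells with enzyme for no effect and DMSO wells lacking enzyme for full effect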
SENP7 inh: inhibitors of human SENP7 protease; Q9BQF6; recombinant SENP7, Z-RLRGG-aminoluciferin luminescence, 40 min; inhibition, % at 5 µM; 330,000 tested, 1.5% active; AID 434973;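 active = inhibition above about 50% at the single test dose, limit read from the data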;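 also: plate controls were DMSO with enzyme for no effect and no enzyme buffer wells for full effect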
SENP8 block-1: blocks the human protease SENP8 | purified SENP8, Z-RLRGG-aminoluciferin cleavage, luminescence | inhibition, % at 10 µM | Q96LD8 | AID 2540 | 330,000 tested, 1.2% active; in the data active = inhibition above about 50%
Target sequence (Q96LD8 whole entry, looked up): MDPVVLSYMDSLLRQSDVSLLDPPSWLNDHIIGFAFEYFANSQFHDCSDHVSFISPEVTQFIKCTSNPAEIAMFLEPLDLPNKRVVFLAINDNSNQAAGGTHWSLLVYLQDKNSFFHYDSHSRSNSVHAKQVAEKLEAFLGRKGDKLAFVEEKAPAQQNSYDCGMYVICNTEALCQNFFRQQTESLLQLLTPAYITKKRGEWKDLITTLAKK
SENP8 block-2: inhibitors of human SENP8 protease; Q96LD8; recombinant SENP8, Nedd8 substrate fluorescence; inhibition, % at 20 µM; 360,000 tested, 0.64% active; AID 602440; in the data active = inhibition mostly above about 40%, no sharp cut-off; inactive = mostly below about 27%
CendR NRP1 mod: alters CendR peptide binding to human NRP-1 | O14786 | FAM-RPARPAR peptide binding to NRP-1, fluorescence polarization | inhibition, % at 25 µM | 360,000 tested, 0.85% active | AID 602438;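 active = inhibition or corrected inhibition above about 18%, plus a signal ratio from 0.5 to 1.5, limit read from the data, passing the limit was not always enough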
SENP8 conf: SENP8 (human) inhibition, single concentration confirmation; purified SENP8, Nedd8-AMC/pro-Nedd8 cleavage fluorescence, 30 min; 1,400 tested, 15% active; AID 624319; shares compounds with SENP8 block-2; inhibition, % at 25 µM; in the data active = inhibition mostly above about 39%, no sharp cut-off; inactive = mostly below about 34%
Numbers without * were called inactive. A selection: hits, their analogues and other compounds. The true share with any hit is near 3.3%.

`COc1ccc(CNC(=O)[C@H](Cc2ccccc2)NC(=O)C2CCN(C(=O)[C@H](C)N)CC2)cc1` gave SENP1 FRET inh 5, SENP6 block -4, SENP7 inh -4, SENP8 block-1 -1, SENP8 block-2 51*, CendR NRP1 mod -8 and SENP8 conf 9.
For COc1ccc(O)cc1 the results were SENP1 FRET inh 3, SENP6 block -1, SENP7 inh -2, SENP8 block-1 7, SENP8 block-2 48*, CendR NRP1 mod 1 and SENP8 conf 6.
`CC(=O)Nc1ccc(CN(C)c2c(C)nc3ccc(C(=O)NC4CCN(Cc5ccccc5)CC4)cn23)cc1` gave SENP1 FRET inh -1, SENP8 block-2 0 and CendR NRP1 mod 5.
For OCC[C@@H]1C[C@H](O)[C@@H](O)[C@@]2(OCc3ccc(CO)cc32)O1 the results were SENP1 FRET inh 0, SENP8 block-2 20 and CendR NRP1 mod 7.
`Nc1ccc(Cc2ccc(N)c(O)c2)cc1O` gave SENP1 FRET inh -78, SENP8 block-2 48*, CendR NRP1 mod -58 and SENP8 conf 12.
Screening COc1ccc(S(=O)(=O)N2CCOCC2)cc1NC(=O)COC(=O)C1=COCCO1 returned SENP1 FRET inh 2, SENP6 block -12, SENP7 inh -6, SENP8 block-1 -4, SENP8 block-2 41*, CendR NRP1 mod -14 and SENP8 conf 11.
For CC(C)CCSc1cc(NCCO)c([N+](=O)[O-])c2nonc12 the results were SENP1 FRET inh -14, SENP6 block 34, SENP7 inh -6, SENP8 block-1 -4, SENP8 block-2 49*, CendR NRP1 mod 10 and SENP8 conf 27.
For O=C(OCc1ccccc1)c1ccc2c(c1)-c1ccccc1C2=O the results were SENP1 FRET inh 0, SENP6 block 21, SENP7 inh 14, SENP8 block-1 -5, SENP8 block-2 35 and CendR NRP1 mod 0.
Cc1nonc1OC(C)CNc1ccc([N+](=O)[O-])cc1 (configuration not stated) was read as SENP1 FRET inh -2, SENP6 block -2, SENP7 inh 2, SENP8 block-1 4, SENP8 block-2 46*, CendR NRP1 mod 2 and SENP8 conf 24.
CCN1CCN(c2ncnc3c2cnn3-c2ccccc2)CC1 was read as SENP1 FRET inh -11, SENP6 block -1, SENP7 inh 8, SENP8 block-1 1, SENP8 block-2 11 and CendR NRP1 mod 2.
Screening CCc1nc(SCC(=O)N2CCCc3ccccc32)c2oc3ccccc3c2n1 returned SENP1 FRET inh 2, SENP6 block -4, SENP7 inh 6, SENP8 block-1 2, SENP8 block-2 46*, CendR NRP1 mod -4 and SENP8 conf 7.
Screening Cc1cc(C)c(C(=O)OCC(=O)Nc2cccc(S(=O)(=O)N3CCCCC3)c2)c(C)c1 returned SENP1 FRET inh 0, SENP6 block -6, SENP7 inh 5, SENP8 block-1 4, SENP8 block-2 8 and CendR NRP1 mod 0.
Screening Cn1c(NNC(=O)c2c(F)cccc2F)cc(=O)n(C)c1=O returned SENP1 FRET inh -111, SENP6 block -10, SENP7 inh 7, SENP8 block-1 6, SENP8 block-2 48*, CendR NRP1 mod 7 and SENP8 conf 48*.
Screening S=C(NNc1cccc(Cl)c1)NC1CCCCC1 returned SENP1 FRET inh 2, SENP6 block 0, SENP7 inh -7, SENP8 block-1 -5, SENP8 block-2 49*, CendR NRP1 mod -20 and SENP8 conf 21.
OC(c1ccccc1)c1nc(-c2ccc(F)c(Cl)c2)cs1 (configuration not stated) was read as SENP1 FRET inh -1, SENP8 block-2 20 and CendR NRP1 mod 3.
Cc1c(C#N)c(O)n(C)c(=O)c1N=Nc1ccc(S(N)(=O)=O)cc1 was read as SENP1 FRET inh -12, SENP8 block-2 49*, CendR NRP1 mod 3 and SENP8 conf 18.
Screening CC(O)/C=C/C1OC(=O)CC1Nc1ccc(C=O)cc1 (configuration not stated) returned SENP1 FRET inh 4, SENP6 block 3, SENP7 inh 1, SENP8 block-1 -7, SENP8 block-2 52*, CendR NRP1 mod 6 and SENP8 conf 15.
CC(C)(C)NC(=O)NC(=O)C[n+]1ccc(Cc2ccc([N+](=O)[O-])cc2)cc1 was read as SENP1 FRET inh 3, SENP6 block 15, SENP7 inh 7, SENP8 block-1 10, SENP8 block-2 50*, CendR NRP1 mod 1 and SENP8 conf 17.
For O=C(NCCCN1CCOCC1)c1c(-c2ccccc2)oc2c1C(OCCCCCO)CCC2 (configuration not stated) the results were SENP1 FRET inh 1, SENP8 block-2 -12 and CendR NRP1 mod 1.
Screening Cn1c(SCC(=O)NC2CCCCC2)nnc1C(F)(F)F returned SENP1 FRET inh 0, SENP8 block-2 15 and CendR NRP1 mod -2.
`C[C@H]1CN([C@@H](C)CO)C(=O)CCCn2cc(nn2)CO[C@@H]1CN(C)C(=O)Nc1ccc(-c2cccs2)cc1` gave SENP1 FRET inh -3, SENP8 block-2 -32 and CendR NRP1 mod 15.
For C/C(=N\OC(=O)c1c(-c2c(F)cccc2Cl)noc1C)c1nccs1 the results were SENP1 FRET inh 2, SENP6 block 0, SENP7 inh -10, SENP8 block-1 1, SENP8 block-2 16 and CendR NRP1 mod 0.
Cc1ccc(/C=N/n2nnnc2N)o1 was read as SENP1 FRET inh -1, SENP6 block 8, SENP7 inh -4, SENP8 block-1 6, SENP8 block-2 42*, CendR NRP1 mod -2 and SENP8 conf 1.
For CC1CCN(c2ccc(C(=O)NCc3ccco3)cc2[N+](=O)[O-])CC1 the results were SENP1 FRET inh 6, SENP6 block -5, SENP7 inh 6, SENP8 block-1 -4, SENP8 block-2 42*, CendR NRP1 mod -5 and SENP8 conf 28.
